Screens: PubChem, several laboratories
Shown is part of a subset that was picked to be rich in hits.
FLuc act counter = FLuc activators, initial screening, artefact control for FLuc-dependent activation tests, biochemical, ATPlite luminescence | ATPlite luciferase biochemical, 10 min; 0 = ATP-free wells, 1 = DMSO control | activation factor at 10 µM | 200,000 tested, under 10 active | AID 1027, 2008;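 active means luciferase activation factor, scaled between plate controls, of at least 2 with compound at 10 µM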
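Material: luciferase plus luciferin reagent, cell-free. Medium: PBS buffer for ATP. Also added: ATP substrate, dispensed from a 10.24 µM working solution in PBS. Doses: test compounds dosed from 2 mM stocks in 100% DMSO. Incubation: 10 min post-reagent at room temperature. Technique: light output (luminescence). Read-out basis: luminescence gain marking luciferase activators.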
ABCB1 block = ABCB1 efflux pump inhibitors, primary screen, cell-based, multiplex, flow cytometry, ABCG2 counter-screen. CCRF-Adr cells, JC-1 efflux. inhibition, % at 6.6 µM. 0.067% of 190,000 active; in the data active means inhibition above about 40%;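 further: 0% = vehicle and 100% = reference inhibitor; higher value means more JC-1 retained so stronger ABCB1 efflux block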
FLuc inhib CS = firefly luciferase enzyme inhibitors, primary screen, artefact control for luciferase-based inhibitor screens, biochemical, luminescence, ATPLite; Luciferin 4-monooxygenase (Photinus pyralis), P08659; 10 min; inhibition, % at 10 µM; 1.5% of 200,000 active;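 active means inhibition above about 50% when tested at 10 µM, limit read from the data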
Diaphorase act = compounds boosting diaphorase resazurin reduction – biochemical, uHTS, resorufin fluorescence, counter-screen for diaphorase-coupled primary assays, primary screen. Diaphorase/resazurin coupled assay, 16 min; active compounds read high; 1 = vehicle wells, 0 = NADH-free wells. activation factor at 20 µM. 0.005% of 190,000 active. AID 1229, 2008;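 active means diaphorase activity raised at least twofold by the compound at 20 µM; inactive means activation factor below 2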
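Material: purified diaphorase enzyme from Clostridium kluyveri; Also added: 0.114 mM NADH and 0.1 mM resazurin, final amounts; Doses: single compound dose of 20 µM, 1% DMSO final; Times: 16 min enzyme reaction, ambient temperature; Detection: resorufin fluorescence, excitation 544 nm, emission 590 nm; Measure: increased resorufin signal from activators or reducing compounds.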
ABCB6 inh 2 = ABCB6 transporter inhibitors, primary screen, K562-ABCB6 cells, flow cytometry, MLPCN library | ATP-binding cassette sub-family B member 6 (Homo sapiens), Q9NP58 | K562-ABCB6 porphyrin accumulation, 1 h; active compounds read low | fluorescence ratio to DMSO, % at 10 µM | 0.19% of 360,000 active;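 active means fluorescence ratio to DMSO below 75%, the collection mean minus 3 SD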;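 further: signal is porphyrin accumulated inside mitochondria; 100% equals median channel fluorescence of DMSO control wells; lower ratio means ABCB6 inhibition with less porphyrin fluorescence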
ABCG2 inh = ABCG2 efflux pump inhibitors, primary screen, multiplex with ABCB1, IgMXP3 cells, flow cytometry. inhibition, % at 6.6 µM. JC-1 efflux. 0.1% of 190,000 active. Broad substrate specificity ATP-binding cassette transporter ABCG2 (Homo sapiens), Q9UNQ0. AID 1325, 2008;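 active means inhibition above 80%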;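 further: 0% = DMSO and 100% = nicardipine control wells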
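Incubation: cells with compound and JC-1, 10 min at 25 °C, rotating, no wash / Test system: IgMXP3 (ABCG2) plus far-red-tagged CCRF-Adr (ABCB1) cells / Compound dosing: one concentration, 6.6 µM final / Also added: JC-1 fluorescent substrate / Evaluation: efflux inhibition in percent versus controls / Detection: flow cytometry, 530 nm JC-1 signal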
ABCB6 inh CP1 = ABCB6 transporter inhibitors, confirmation, K562-ABCB6 cells, flow cytometry, cherry pick 1; shares compounds with ABCB6 inh 2; K562-ABCB6 porphyrin accumulation, 1 h; active compounds read low; ratio response (% of DMSO), % at 10 µM; 700 tested, under 10 active; AID 602430, 2012;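 active means repeat-averaged ratio response below 75% of DMSO, the collection mean minus 3 SD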;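 further: median porphyrin fluorescence at 575 nm with 488 nm excitation from mitochondria; lower ratio means less porphyrin signal so ABCB6 inhibition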
The depositor's hits bear a star; x = no result shown.

SMILES	FLuc act counter	ABCB1 block	FLuc inhib CS	Diaphorase act	ABCB6 inh 2	ABCG2 inh	ABCB6 inh CP1
CC1CCN(C(=O)c2ccccc2NC(=O)Nc2ccccc2)CC1	x	x	x	x	11.0*	x	98.0
O=S(=O)(c1ccccc1)N1CCN(C2CCN(Cc3ccccc3)CC2)CC1	1	-1.4	-4.2	0.9	100.0	5.3	x
O=C(CSc1nc2c(c(=O)[nH]1)CCCC2)Nc1ccc(Cl)cc1F	1	0.3	0.2	0.9	70.0*	2.3	104.0
O=C(c1ccccc1)C(C(=O)N1CCc2ccccc2C1)n1ccccc1=O (centres undefined)	1	x	-1.7	1	73.0*	5.2	98.0
CCN(CC(=O)Nc1c(F)cccc1F)C(=O)c1ccc(S(=O)(=O)N2CCC(C)CC2)cc1	x	x	x	x	99.0	x	x
O=C(Nc1cccc(OC(F)(F)F)c1)C1Cc2c(-c3ccc4c(c3)OCO4)ccnc2O1 (centres undefined)	x	x	x	x	101.0	x	99.0
NC(=NCc1ccco1)NC(=O)c1ccccc1	x	x	x	x	102.0	x	x
CN(C)S(=O)(=O)c1cccc(C(=O)Nc2cc(S(=O)(=O)N3CCOCC3)ccc2N2CCCC2)c1	x	x	x	x	101.0	x	x
O=C(COC(=O)CCCC1=NS(=O)(=O)c2ccccc2N1)Nc1ccccc1	x	x	x	x	98.0	x	99.0
O=C(Nc1cccc(Oc2ccccc2)c1)C1Cc2c(-c3ccc4c(c3)OCO4)ccnc2O1 (centres undefined)	x	x	x	x	102.0	x	98.0
CCSc1nc2sc3c(c2c(=O)[nH]1)CC(C)(CC)OC3 (centres undefined)	1	0.4	-1.6	1	61.0*	2.1	97.0
COC(=O)CCC(=O)Nc1cc(Cl)cc(Cl)c1	1	-0.2	0.3	1.1	72.0*	0.6	100.0
CCOc1ccc(C(C(=O)NCC2CCCO2)N(Cc2cccnc2)C(=O)c2snc(C(N)=O)c2N)cc1 (centres undefined)	x	x	x	x	74.0*	x	102.0
CCOC(=O)C(C)NC(=O)CCc1nnc2ccc(N3CCCCC3)nn12 (centres undefined)	x	x	x	x	90.0	x	98.0
COc1ccc(CC(=O)Nc2c3c(nn2-c2ccccc2C)CS(=O)C3)cc1 (centres undefined)	1.1	0.1	-6.4	1	59.0*	1.9	99.0
CN(C)S(=O)(=O)N1CCN(c2cccc(Cl)c2)CC1	1	0.6	-2.8	1	95.0	7.9	x
CC1CCN(C(=O)CCc2nnc3ccc(N4CCC5(CC4)OCCO5)nn23)CC1	x	x	x	x	100.0	x	99.0
Cc1c(C(=O)Nc2cccc([N+](=O)[O-])c2)csc1-c1ccccc1	0.8	-1.5	18.8	0.8	98.0	24.5	x
O=S(=O)(c1ccc2ccccc2c1)N1CCN(C2CCN(Cc3ccccc3)CC2)CC1	1.1	0.7	-14.8	0.9	48.0*	1.4	97.0
COc1ccc(-c2cn3c(n2)CCC3)cc1	0.8	0.0	24.7	0.9	89.0	0.5	x
COc1ccc(N2CCN(C(=O)CCCCCn3c(=S)[nH]c4ccc(N5CCOCC5)cc4c3=O)CC2)cc1	x	x	x	x	73.0*	x	96.0
COc1ccc(-n2c(C(C)n3nc(C)c([N+](=O)[O-])c3C)n[nH]c2=S)cc1 (centres undefined)	1	-0.3	-2.9	0.9	97.0	-1.5	x
Cc1cc(O)c(C(C)C)cc1NC(=O)Cn1nc(C)c2ccccc2c1=O	1	0.7	-0.5	0.8	74.0*	2.1	101.0
CC(C)COc1ccc(CNC(=S)N/N=C/c2ccc([N+](=O)[O-])cc2)cc1	1	1.2	-4.8	0.9	101.0	5.5	x
